Consider 4 molecules from ChEMBL document CHEMBL3272314, “Sturcture-activity relationship of daunorubicin and its peptide derivatives” (J Med Chem, 1976).

Active and inactive are the calls of the source. No cut-off for these calls is given here.

The nature of data set [1]: Dissociation constant, pKa of the compound. In kind it is physicochemical.
The target in data set [2] is Bacterial DNA-directed RNA polymerase (Bacteria) (UniProt P0A8V2+P0A7Z4+P0A8T7+P0A800). The data set is described as follows: Inhibition of Escherichia coli DNA-dependent RNA polymerase assessed as [3H]UMP incorporation into RNA using calf thymus DNA at 0.12 mM by liquid scintillation counting. In kind it is protein-complex assay. The procedure, abridged:
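E. coli RNA polymerase purified through a high-salt glycerol gradient step, 87 units/ml. Mix: 56 mM Tris-HCl pH 7.8, 1.6 mM MnCl2, 150 mM KCl, 1.6 mM β-mercaptoethanol, 0.6 mM each GTP/ATP/CTP, 0.15 mM [5-3H]-UTP, 0.12 mM P/l calf thymus DNA, drug at 0.12 mM. Started with enzyme at 37°C and sampled over time. TCA-insoluble RNA collected on filters and scintillation counted.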

The subject of data set [3] is Salmonidae. The data set is described as follows: Binding affinity to salmon sperm DNA assessed as first order dissociation rate at pH 6.2 by stop-flow technique in presence of 5 mM Na+ ionic strength. In outline: (§1)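 Salmon sperm DNA–drug complex preformed without SDS at 6 μM drug and 0.36 mM DNA P/l. Dissociation was started by mixing with 0.2% SDS and followed at 480 nm by stop-flow at 15°C. Buffers were 10 mM MES at pH 6.2 and 1 mM PIPES at pH 7.8, with Na+ set by NaCl. First-order k (sec⁻¹) was taken from rate plots over ≥2.5 half-lives.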

The test system of data set [4] is Salmonidae. The data set is described as follows: Binding affinity to salmon sperm DNA assessed as first order dissociation rate at pH 6.2 by stop-flow technique in presence of 21 mM Na+ ionic strength. In outline: as §1
Data set [5] concerns Salmonidae. Kind of data set: Binding affinity to salmon sperm DNA assessed as first order dissociation rate at pH 7.8 by stop-flow technique in presence of 1 mM Na+ ionic strength. In outline:
as §1

Data set [6] concerns Salmonidae. Kind of data set: Binding affinity to salmon sperm DNA assessed as first order dissociation rate at pH 7.8 by stop-flow technique in presence of 21 mM Na+ ionic strength. In outline: as §1
The test system of data set [7] is Salmonidae. The data set is described as follows: Binding affinity to salmon sperm DNA assessed as first order dissociation rate at pH 7.8 by stop-flow technique in presence of 201 mM Na+ ionic strength. In outline: as §1
The subject of another data set is P388. The data set is described as follows: Antitumor activity against mouse P388 cells allografted in mouse assessed as tumor growth inhibition at 0.25 to 10 mg/kg. It is filed as functional, organism-based. In outline:
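Screened by the NCI Drug Research and Development Branch against P388 lymphocytic leukemia in mice. Dosing was daily at 0.25-10.0 mg/kg, given by peritoneal injection in water.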

The nature of data set [8]: Retardation factor of the compound in 10% methanol-chloroform by TLC. It is filed as physicochemical.
A short description of data set [9]: Dissociation constant, pKa of the compound in 20% EtOH/H2O. In kind it is physicochemical.
Data set [10] in a line: Solubility of the compound in H2O at pH >7. In kind it is physicochemical.

Bacterial DNA-directed RNA polymerase (Bacteria), sequence (P0A7Z4 whole entry partner): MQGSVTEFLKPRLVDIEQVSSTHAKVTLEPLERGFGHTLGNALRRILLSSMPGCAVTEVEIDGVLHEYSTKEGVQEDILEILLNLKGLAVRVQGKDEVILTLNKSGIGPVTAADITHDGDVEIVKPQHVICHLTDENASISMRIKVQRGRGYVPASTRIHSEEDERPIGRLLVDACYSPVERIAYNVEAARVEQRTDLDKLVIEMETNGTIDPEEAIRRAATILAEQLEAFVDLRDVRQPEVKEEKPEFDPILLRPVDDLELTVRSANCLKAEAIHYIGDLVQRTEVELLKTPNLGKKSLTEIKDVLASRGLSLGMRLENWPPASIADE
Bacterial DNA-directed RNA polymerase (Bacteria), sequence (P0A800 2-91 partner limits assumed): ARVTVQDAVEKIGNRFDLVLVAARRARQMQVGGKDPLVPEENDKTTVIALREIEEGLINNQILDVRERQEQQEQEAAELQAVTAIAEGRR
Bacterial DNA-directed RNA polymerase (Bacteria), sequence (P0A8T7 whole entry partner): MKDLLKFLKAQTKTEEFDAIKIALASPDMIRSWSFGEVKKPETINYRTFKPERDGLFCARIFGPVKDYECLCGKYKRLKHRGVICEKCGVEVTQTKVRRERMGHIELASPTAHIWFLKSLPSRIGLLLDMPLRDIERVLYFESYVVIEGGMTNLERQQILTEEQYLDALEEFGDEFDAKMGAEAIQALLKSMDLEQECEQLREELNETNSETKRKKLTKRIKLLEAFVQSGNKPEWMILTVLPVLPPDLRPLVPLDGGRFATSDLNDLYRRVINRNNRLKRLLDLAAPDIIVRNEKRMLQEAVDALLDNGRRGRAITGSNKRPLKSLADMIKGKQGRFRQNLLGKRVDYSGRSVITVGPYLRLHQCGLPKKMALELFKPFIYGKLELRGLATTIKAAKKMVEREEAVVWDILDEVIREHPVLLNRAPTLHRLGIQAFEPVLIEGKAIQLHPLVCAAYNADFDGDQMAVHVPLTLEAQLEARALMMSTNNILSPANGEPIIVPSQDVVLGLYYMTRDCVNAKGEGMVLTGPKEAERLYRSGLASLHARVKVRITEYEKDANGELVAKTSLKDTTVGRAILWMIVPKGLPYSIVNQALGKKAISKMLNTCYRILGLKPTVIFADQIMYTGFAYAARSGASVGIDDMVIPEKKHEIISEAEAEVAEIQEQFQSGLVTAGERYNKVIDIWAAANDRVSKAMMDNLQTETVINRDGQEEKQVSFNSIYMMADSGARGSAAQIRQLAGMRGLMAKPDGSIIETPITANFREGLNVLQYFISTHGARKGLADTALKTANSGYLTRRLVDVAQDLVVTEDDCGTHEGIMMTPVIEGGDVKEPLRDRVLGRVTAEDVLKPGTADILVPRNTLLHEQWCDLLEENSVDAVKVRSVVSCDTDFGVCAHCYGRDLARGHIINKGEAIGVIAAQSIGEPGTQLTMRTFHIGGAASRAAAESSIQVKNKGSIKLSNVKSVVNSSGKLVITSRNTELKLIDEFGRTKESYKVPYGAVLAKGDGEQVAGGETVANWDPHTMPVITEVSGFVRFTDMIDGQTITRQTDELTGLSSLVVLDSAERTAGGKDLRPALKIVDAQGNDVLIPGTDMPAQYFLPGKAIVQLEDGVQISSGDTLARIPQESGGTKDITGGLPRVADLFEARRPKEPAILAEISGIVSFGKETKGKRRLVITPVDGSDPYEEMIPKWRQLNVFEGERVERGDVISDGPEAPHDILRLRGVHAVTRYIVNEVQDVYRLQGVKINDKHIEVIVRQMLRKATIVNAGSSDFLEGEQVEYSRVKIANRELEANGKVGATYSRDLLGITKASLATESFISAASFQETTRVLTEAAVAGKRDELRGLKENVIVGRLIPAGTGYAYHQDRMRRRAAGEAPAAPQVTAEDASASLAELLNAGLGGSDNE
Bacterial DNA-directed RNA polymerase (Bacteria), sequence (P0A8V2 whole entry): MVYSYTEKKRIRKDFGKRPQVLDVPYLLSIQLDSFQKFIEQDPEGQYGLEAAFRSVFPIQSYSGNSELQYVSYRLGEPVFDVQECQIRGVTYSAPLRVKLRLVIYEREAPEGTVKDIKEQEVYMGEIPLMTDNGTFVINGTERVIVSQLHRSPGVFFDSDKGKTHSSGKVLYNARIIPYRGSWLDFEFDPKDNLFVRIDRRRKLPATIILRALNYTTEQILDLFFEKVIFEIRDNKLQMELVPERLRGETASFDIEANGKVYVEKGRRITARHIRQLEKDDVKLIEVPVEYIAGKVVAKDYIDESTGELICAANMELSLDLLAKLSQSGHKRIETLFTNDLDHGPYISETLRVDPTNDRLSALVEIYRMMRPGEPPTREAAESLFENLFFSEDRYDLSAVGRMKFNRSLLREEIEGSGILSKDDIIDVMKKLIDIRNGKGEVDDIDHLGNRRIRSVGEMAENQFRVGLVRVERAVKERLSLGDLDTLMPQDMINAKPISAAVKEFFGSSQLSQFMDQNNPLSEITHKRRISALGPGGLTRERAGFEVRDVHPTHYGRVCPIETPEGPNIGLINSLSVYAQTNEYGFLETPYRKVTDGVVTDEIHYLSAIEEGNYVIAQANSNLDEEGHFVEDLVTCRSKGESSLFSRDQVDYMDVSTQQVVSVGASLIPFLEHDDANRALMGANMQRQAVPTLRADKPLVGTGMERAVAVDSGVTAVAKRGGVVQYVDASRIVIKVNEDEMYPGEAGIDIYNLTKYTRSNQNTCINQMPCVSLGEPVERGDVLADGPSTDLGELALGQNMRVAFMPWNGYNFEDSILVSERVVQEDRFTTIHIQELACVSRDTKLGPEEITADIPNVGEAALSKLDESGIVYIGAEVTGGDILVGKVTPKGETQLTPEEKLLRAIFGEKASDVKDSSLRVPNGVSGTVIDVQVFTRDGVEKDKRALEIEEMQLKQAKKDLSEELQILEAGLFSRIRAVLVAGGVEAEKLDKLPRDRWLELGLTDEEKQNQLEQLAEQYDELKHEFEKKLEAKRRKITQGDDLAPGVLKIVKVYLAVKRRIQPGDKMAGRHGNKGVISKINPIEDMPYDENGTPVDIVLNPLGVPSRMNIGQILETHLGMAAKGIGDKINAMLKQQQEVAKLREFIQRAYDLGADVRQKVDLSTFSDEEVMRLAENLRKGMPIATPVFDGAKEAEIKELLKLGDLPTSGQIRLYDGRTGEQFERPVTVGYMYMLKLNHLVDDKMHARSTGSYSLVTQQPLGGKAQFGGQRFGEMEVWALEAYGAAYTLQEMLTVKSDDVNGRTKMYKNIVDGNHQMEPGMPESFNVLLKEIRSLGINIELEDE

Consider `COc1cccc2c1C(=O)c1c(O)c3c(c(O)c1C2=O)C[C@@](O)(C(C)=O)C[C@@H]3O[C@H]1C[C@H](N)[C@H](O)[C@H](C)O1.Cl` [DAUNORUBICIN HYDROCHLORIDE], for which the pKa in [1] turned out to be 8.99. The inhibition entry in data set [2] is “Active”. Also, the K is 0.98 s⁻¹ with Salmonidae [3]; 0.98 s⁻¹ in the data set with Salmonidae [4]; 1.37 s⁻¹ in the data set with Salmonidae [5]; 1.57 s⁻¹ with Salmonidae [6]; 2.88 s⁻¹ in the data set on Salmonidae [7]. Besides, the TGI entry in the data set with P388 is “Active”. For the same molecule, in [8], the Rf was 0.17.

The molecule `COc1cccc2c1C(=O)c1c(O)c3c(c(O)c1C2=O)C[C@@](O)(C(C)=O)C[C@@H]3O[C@H]1C[C@H](NC(=O)CN(C)C)[C@H](O)[C@H](C)O1` came in with a pKa in data set [1] of 7.35. Besides, the inhibition result in data set [2] is “Active”. Besides, the TGI result with P388 was “Active”. In addition, the Rf in data set [8] was 0.68.

`COc1cccc2c1C(=O)c1c(O)c3c(c(O)c1C2=O)C[C@@](O)(C(C)=O)C[C@@H]3O[C@H]1C[C@H](NC(=O)CNC(=O)CN(C)C)[C@H](O)[C@H](C)O1`: in data set [1], the pKa worked out at 7.39. Further, the inhibition entry in data set [2] is “Active”. For the same molecule, the TGI entry with P388 was “Active”.

`CCCN(CCC)CC(=O)N[C@H]1C[C@H](O[C@H]2C[C@](O)(C(C)=O)Cc3c(O)c4c(c(O)c32)C(=O)c2c(OC)cccc2C4=O)O[C@@H](C)[C@H]1O` came in with a pKa in data set [9] of 7.2. In data set [10], the solubility entry is “Insoluble”. In the data set on P388, the TGI entry is “inactive”.

For orientation: pKa means the negative logarithm of the acid dissociation constant.
